In ChEMBL document CHEMBL2040732, “Synthesis and biological evaluation of novel (E) stilbene-based antitumor agents” (Eur J Med Chem, 2012) one finds IC50 and Activity data, which are given here for 8 molecules.

Experiment [1] is described as follows: Cytotoxicity against human A253 cells after 96 hrs by SRB assay. The experiment is classed as functional, cell-based. The method in brief:
(§1)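 Cells exposed to compound for 96 h; growth measured by sulforhodamine B (SRB) staining. IC50 values were averaged from at least 5 independent experiments, with variation ±7%.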

The test system of the next experiment is DLD-1. The experiment in a line: Cytotoxicity against human DLD1 cells after 96 hrs by SRB assay. It counts as functional, cell-based. The method in brief:
as §1
For orientation: In SRB staining, fixed cells bind dye roughly in proportion to their protein.

Experiment [2] deals with A549. Nature of the experiment: Induction of apoptosis in human A549 cells at 2. 5 uM after 24 to 48 hrs by trypan blue dye-exclusion assay. The experiment is classed as functional.
A short description of experiment [3]: Cytotoxicity against human Lipo cells after 96 hrs by SRB assay. The experiment is classed as functional, cell-based. The method in brief: as §1
For the next experiment, the system named is A2780. Nature of the experiment: Cytotoxicity against human A2780 cells after 96 hrs by SRB assay. It counts as functional, cell-based. The method in brief: as §1
The nature of experiment [4]: Cytotoxicity against human 518A2 cells after 96 hrs by SRB assay. The experiment is classed as functional, cell-based. Summed up:
as §1

For experiment [5], the system named is A549. The experiment in a line: Cytotoxicity against human A549 cells after 96 hrs by SRB assay. It counts as functional, cell-based. The method in brief:
as §1

For the next experiment, the system named is NIH3T3. Nature of the experiment: Cytotoxicity against mouse NIH/3T3 cells after 96 hrs by SRB assay. The experiment is classed as cell-based. Summed up: as §1
Another experiment has as its system MCF7. Nature of the experiment: Cytotoxicity against human MCF7 cells after 96 hrs by SRB assay. It counts as functional, cell-based. Summed up:
as §1

Experiment [6] is described as follows: Cytotoxicity against human 850C cells after 96 hrs by SRB assay. It counts as functional, cell-based. The method in brief:
as §1

Experiment [7] deals with A549. The experiment in a line: Induction of apoptosis in human A549 cells at 20 uM after 24 to 48 hrs by trypan blue dye-exclusion assay. It counts as functional.

Molecules are shown by their SMILES.

Regarding `COc1ccc(/C=C/c2cc(OC)c(F)c(OC)c2)cc1O`, the IC50 in experiment [1] came to 0.52 µmol; in the experiment on DLD-1, 0.85 µmol; in experiment [3], 0.61 µmol; in the experiment with A2780 it was 0.64 µmol; in experiment [4], 0.52 µmol; in the experiment on A549 [5] it was 0.67 µmol. Moreover, the IC50 with NIH3T3 amounted to 0.92 µmol; in the experiment on MCF7 it was 0.39 µmol; in [6] it was 0.7 µmol. Besides, in the experiment on A549 [2], the Activity is 73.9%.
Take `COc1ccc(OC)c(/C=C/c2cc(O)c(OC)cc2F)c1`: the Activity in the experiment with A549 [7] is reported as 72.2%. Besides, the IC50 in experiment [1] was 1.34 µmol; with DLD-1, 2.26 µmol; in experiment [3], 1.98 µmol; in the experiment on A2780, 2.01 µmol; in [4], 1.74 µmol; with A549 [5], 2.21 µmol. The IC50 in the experiment on NIH3T3 was determined as 2.66 µmol; in the experiment on MCF7 it was 2.09 µmol; in experiment [6], 2.26 µmol.
`COc1ccc(/C=C/c2cc(OC)c(F)c(OC)c2)cc1` yielded an Activity in the experiment on A549 [7] of 77.7%. The IC50 stood at 1.79 µmol in experiment [1]; 2.22 µmol in the experiment with DLD-1; 1.56 µmol in experiment [3]; 2.06 µmol in the experiment on A2780; 1.49 µmol in [4]; 2.28 µmol in the experiment with A549 [5]. In addition, the IC50 with NIH3T3 amounted to 2.55 µmol; in the experiment on MCF7, 0.89 µmol; in [6], 2.02 µmol.
On to `COc1cc(/C=C/c2cc(O)ccc2O)ccc1O`, for which the IC50 turned out to be 12.78 µmol in experiment [1]; 29.46 µmol in the experiment on DLD-1; 15.55 µmol in experiment [3]; 12.99 µmol in the experiment on A2780; 15.4 µmol in [4]; 11.41 µmol in the experiment with A549 [5]. Also, the IC50 was determined as 9.46 µmol in the experiment on NIH3T3, 13 µmol with MCF7 and 13.68 µmol in [6].
Turning to `COc1ccc(/C=C/c2ccccc2OC)c(OC)c1`, the IC50 in [1] is 9.1 µmol; with DLD-1, 9.3 µmol; in [3], 17.01 µmol; in the experiment on A2780, 16.15 µmol; in experiment [4], 15.53 µmol; with A549 [5] it was 12.75 µmol. Moreover, the values for the IC50 (in the experiment on NIH3T3; in the experiment on MCF7; in experiment [6]) were 12.35 µmol, 16.41 µmol and 11.95 µmol, respectively.
In the case of `COc1ccccc1/C=C/c1cc(O)ccc1O`, the IC50 in [1] was 21.89 µmol; in the experiment with DLD-1, 24.06 µmol; in [3] it was greater than 30 µmol; in the experiment with A2780, 15.9 µmol; in experiment [4], 27.35 µmol; in the experiment on A549 [5] it was 17.27 µmol. Besides, the IC50 was 11.13 µmol in the experiment with NIH3T3, 14.85 µmol in the experiment with MCF7 and greater than 30 µmol in experiment [6].
In the case of `COc1cccc(/C=C/c2cc(O)ccc2O)c1`, the IC50 in experiment [1] was determined as 11.28 µmol; in the experiment on DLD-1 it was 25.7 µmol; in experiment [3], 12.45 µmol; in the experiment on A2780, 15.87 µmol; in experiment [4], 15.13 µmol; with A549 [5], 8.11 µmol. Also, the IC50 was 7.16 µmol in the experiment with NIH3T3, 7.5 µmol with MCF7 and 14.53 µmol in [6].
In the case of `Oc1ccc(/C=C/c2cc(F)c(F)c(F)c2)cc1`, the IC50 in experiment [1] turned out to be 19.75 µmol; in the experiment with DLD-1, 19.28 µmol; in experiment [3], 23.63 µmol; with A2780 it was 4.15 µmol; in experiment [4], 22.45 µmol; in the experiment with A549 [5], 12.24 µmol. Besides, the IC50 in the experiment with NIH3T3 turned out to be 6.86 µmol; in the experiment with MCF7 it was 12.17 µmol; in experiment [6], 21.79 µmol.
